Measurements collected from several papers.
Protocols differ between the studies behind these lines.

SMILES | target | test | setting | measurement | value
Cc1nn(C)cc1-c1nc2c(N3CCN(Cc4ccc(Cl)cc4)CC3)c(Cl)cnc2[nH]1 | Tyrosine-protein kinase ABL1, non-phosphorylated (ABL1, Homo sapiens, UniProt P00519, F317L) | binding, competition with immobilised ligand | 1 µM | remaining binding | 100%
C#Cc1n[nH]c2c(-c3cn(C(C)c4ccccn4)c(=O)[nH]c3=O)cc(F)cc12 (stereo not shown) | Insulin-like growth factor 1 receptor (IGF1R, Homo sapiens, UniProt P08069) | enzyme activity, inhibitor | 1 µM | inhibition | -0.9%
CNCCN1CCC(OCc2ccccc2)CC1 | Protein arginine N-methyltransferase 6 (PRMT6, Homo sapiens, UniProt Q96LA8) | thermal stability, DSF | 200 µM | ΔTm | 11.3 °C
CCN(CC)CCCC[C@H](NC(=O)[C@H](CC(C)C)NC(=O)[C@H](C)NC(=O)[C@H](Cc1ccccc1)NC(=O)c1ccc(C(C)(C)C)cc1)C(=O)N[C@@H](CO)C(=O)OC | Histone acetyltransferase p300 (EP300, Homo sapiens, UniProt Q09472) | thermal stability, DSF | 25 µM | ΔTm | 0.7 °C
O=C(O)C(F)(F)C(F)(F)C(F)(F)C(F)(F)C(F)(F)C(F)(F)C(F)(F)F | Solute carrier family 22 member 11 (SLC22A11, Homo sapiens, UniProt Q9NSA0) | transporter uptake, substrate | pH 6.8 | Km | 9.95 µM
COc1ncccc1-c1cnn2ccc(N3CCN(C(=O)OC(C)C)CC3)nc12 | Receptor-interacting serine/threonine-protein kinase 4 (RIPK4, Homo sapiens, UniProt P57078) | binding, competition with immobilised ligand | 1 µM | remaining binding | 70%
Nc1ncc(-c2nc(N3CCOCC3)nc(N3CCOCC3)n2)c(C(F)F)n1 | Androgen receptor (AR, Homo sapiens, UniProt P10275) | cell-free assay, radioligand | 10 µM | remaining signal | 89.3%
CC[C@@H]1CN2CC[C@@]3(O)C(=Nc4cccc(C)c43)[C@@H]2C[C@@H]1/C(=C\OC)C(=O)OC | Delta-type opioid receptor (OPRD1, Homo sapiens, UniProt P41143) | β-arrestin recruitment, agonist | – | Emax | > 100%
COc1ccc(S(=O)(=O)N(CC(=O)NO)CC(C)C)cc1 | Neutrophil collagenase (MMP8, Homo sapiens, UniProt P22894) | enzyme activity, inhibitor | 0.1 µM | inhibition | 43%
Cn1cc(-c2cc(F)cc(N3CCn4c(cc5c4CCCC5)C3=O)c2CO)cc(Nc2ccc(N3CCN(C4COC4)CC3)cn2)c1=O | Tyrosine-protein kinase ABL1 (ABL1, Homo sapiens, UniProt P00519, T315I) | enzyme activity, inhibitor | 0.1 µM | inhibition | 4%
